Data: ChEMBL document CHEMBL1151922, “Structure-activity relationships of 3,5-disubstituted benzamides as glucokinase activators with potent in vivo efficacy” (Bioorg Med Chem, 2009)
Active and inactive are the calls of the source. The calls are words filed in the database; no cut-off is given here.

What was measured:
[1] = target: T1, Hexokinase-4 (Homo sapiens, UniProt P35557); experiment: Activation of flag-tagged human recombinant liver glucokinase expressed in Escherichia coli by glucose-6-phosphate dehydrogenase coupled continuous spectrophotometric assay in presence of 10 mM glucose
T1 sequence (P35557 whole entry): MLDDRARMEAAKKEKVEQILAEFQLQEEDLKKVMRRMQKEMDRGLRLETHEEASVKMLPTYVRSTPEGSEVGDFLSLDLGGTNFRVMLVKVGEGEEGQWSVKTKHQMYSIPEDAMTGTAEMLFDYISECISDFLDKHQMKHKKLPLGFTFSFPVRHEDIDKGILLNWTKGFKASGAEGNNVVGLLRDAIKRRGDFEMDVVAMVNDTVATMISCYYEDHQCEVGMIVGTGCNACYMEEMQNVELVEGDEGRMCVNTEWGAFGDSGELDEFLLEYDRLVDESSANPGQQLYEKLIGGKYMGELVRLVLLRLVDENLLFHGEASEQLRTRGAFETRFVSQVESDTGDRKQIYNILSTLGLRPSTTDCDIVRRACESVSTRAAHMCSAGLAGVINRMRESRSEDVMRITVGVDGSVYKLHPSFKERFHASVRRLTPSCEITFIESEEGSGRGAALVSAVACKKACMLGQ

[2] = target: T1, Hexokinase-4; experiment: Activation of flag-tagged human recombinant liver glucokinase expressed in Escherichia coli by glucose-6-phosphate dehydrogenase coupled continuous spectrophotometric assay in presence of 2.5 mM glucose
[3] = Octanol-water distribution coefficient, log D at pH 7.4 by HPLC-MS analysis
[4] = Tmax in Beagle dog at 1 mg/kg, po; assay type: ADME, organism-based, Canis lupus familiaris; set-up: dose 1 mg/kg, route oral; settings: in vivo
[5] = Cmax in Beagle dog at 1 mg/kg, po; assay type: ADME, organism-based, Canis lupus familiaris; set-up: dose 1 mg/kg, route oral; settings: in vivo
[6] = AUC (0 to infinity) in Beagle dog at 0.3 mg/kg, iv; assay type: ADME, organism-based, Canis lupus familiaris; set-up: time infinity, dose 0.3 mg/kg, route intravenous; settings: plasma
[7] = tested on: Mus musculus; experiment: Glucose lowering effect in normal-fed ICR mouse assessed as decrease in blood glucose AUC level at 3 mg/kg, po; assay type: functional, organism-based; set-up: dose 3 mg/kg
Outline: (§1)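 Male ICR mice aged ten to eleven weeks, fed ad libitum, given a single oral dose suspended in 0.5% methylcellulose; vehicle alone served as control. Blood glucose was measured immediately before dosing and at 0.5, 1, 1.5, 2, 3 and 4 h afterwards.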

[8] = tested on: Mus musculus; experiment: Glucose lowering effect in high-fat diet mouse assessed as decrease in blood glucose AUC level at 10 mg/kg, po; assay type: functional, organism-based; set-up: dose 10 mg/kg
Outline: (§2)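 Male high-fat-diet mice aged forty-one weeks, fed freely, dosed orally in 0.5% methylcellulose vehicle against a vehicle-only group. Blood glucose was sampled just before dosing and at 1, 2, 4 and 6 h after.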

[9] = tested on: Mus musculus; experiment: Glucose lowering effect in high-fat diet mouse assessed as decrease in blood glucose level at 10 mg/kg, po; assay type: functional, organism-based; set-up: dose 10 mg/kg; outline: as §2
[10] = Plasma clearance in Sprague-Dawley rat at 1 mg/kg, iv; assay type: ADME, organism-based; set-up: dose 1 mg/kg, route intravenous
[11] = Oral bioavailability in Sprague-Dawley rat at 3 mg/kg; assay type: ADME, organism-based; settings: in vivo
[12] = tested on: Mus musculus; experiment: Glucose lowering effect in high-fat diet mouse assessed as decrease in blood glucose level at 3 mg/kg, po; assay type: functional, organism-based; set-up: dose 3 mg/kg; outline: as §2
[13] = Cmax in Sprague-Dawley rat at 3 mg/kg, po; assay type: ADME, organism-based; set-up: dose 3 mg/kg, route oral; settings: in vivo
[14] = tested on: Mus musculus; experiment: Glucose lowering effect in normal-fed ICR mouse assessed as decrease in blood glucose AUC level at 10 mg/kg, po; assay type: functional, organism-based; set-up: dose 10 mg/kg; outline: as §1
[15] = AUC (0 to infinity) in Sprague-Dawley rat at 1 mg/kg, iv; assay type: ADME, organism-based; set-up: time infinity, dose 1 mg/kg, route intravenous; settings: plasma
[16] = Oral bioavailability in Beagle dog at 1 mg/kg; assay type: ADME, organism-based, Canis lupus familiaris; settings: in vivo
[17] = Plasma clearance in Beagle dog at 0.3 mg/kg, iv; assay type: ADME, organism-based, Canis lupus familiaris; set-up: dose 0.3 mg/kg, route intravenous
[18] = AUC (0 to infinity) in Beagle dog at 1 mg/kg, po; assay type: ADME, organism-based, Canis lupus familiaris; set-up: dose 1 mg/kg, route oral, time infinity; settings: plasma
[19] = Half life in Sprague-Dawley rat at 1 mg/kg, iv; assay type: ADME, organism-based; set-up: dose 1 mg/kg, route intravenous; settings: in vivo
[20] = tested on: Mus musculus; experiment: Glucose lowering effect in KKAy mouse assessed as decrease in blood glucose AUC level at 30 mg/kg, po; assay type: functional, organism-based; set-up: dose 30 mg/kg
Outline: (§3)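 Male KKAy mice aged nine weeks, fasted 4 h beforehand, given a single oral dose in 0.5% methylcellulose vehicle, with a vehicle-only control group. Blood glucose was read just before dosing and at 0.5, 1, 2 and 4 h afterwards.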

[21] = tested on: Mus musculus; experiment: Glucose lowering effect in KKAy mouse assessed as decrease in blood glucose level at 30 mg/kg, po; assay type: functional, organism-based; set-up: dose 30 mg/kg; outline: as §3
[22] = tested on: Mus musculus; experiment: Glucose lowering effect in high-fat diet mouse assessed as decrease in blood glucose AUC level at 3 mg/kg, po; assay type: functional, organism-based; set-up: dose 3 mg/kg; outline: as §2
[23] = Half life in Beagle dog at 0.3 mg/kg, iv; assay type: ADME, organism-based, Canis lupus familiaris; set-up: dose 0.3 mg/kg, route intravenous; settings: in vivo
[24] = tested on: Mus musculus; experiment: Glucose lowering effect in KKAy mouse assessed as decrease in blood glucose level at 10 mg/kg, po; assay type: functional, organism-based; set-up: dose 10 mg/kg; outline: as §3
[25] = tested on: Mus musculus; experiment: Glucose lowering effect in KKAy mouse assessed as decrease in blood glucose AUC level at 10 mg/kg, po; assay type: functional, organism-based; set-up: dose 10 mg/kg; outline: as §3
[26] = Tmax in Sprague-Dawley rat at 3 mg/kg, po; assay type: ADME, organism-based; set-up: dose 3 mg/kg, route oral; settings: in vivo
[27] = Volume of distribution at steady state in Beagle dog at 0.3 mg/kg, iv; assay type: ADME, organism-based, Canis lupus familiaris; set-up: dose 0.3 mg/kg, route intravenous; settings: in vivo, read-out: Vdss
[28] = Volume of distribution at steady state in Sprague-Dawley rat at 1 mg/kg, iv; assay type: ADME, organism-based; set-up: dose 1 mg/kg, route intravenous; settings: in vivo, read-out: Vdss
[29] = AUC (0 to infinity) in Sprague-Dawley rat at 3 mg/kg, po; assay type: ADME, organism-based; set-up: dose 3 mg/kg, route oral, time infinity; settings: plasma
[30] = Solubility in water at pH 7.4 by HPLC-UV method

## CS(=O)(=O)c1ccc(Oc2cc(OC3CCNC3)cc(C(=O)Nc3nccs3)c2)cc1 (racemic)
[1]
  EC50: 4.2 µM
[2]
  EC50: 18 µM

## CS(=O)(=O)c1ccc(Oc2cc(OC(CO)C(F)(F)F)cc(C(=O)Nc3nccs3)c2)cc1 (racemic)
[3]
  logD: > 4
[1]
  EC50: 0.24 µM
[2]
  EC50: 0.79 µM

## CS(=O)(=O)c1ccc(Oc2cc(O[C@H]3CCOC3)cc(C(=O)Nc3nccs3)c2)cc1
[1]
  EC50: 0.05 µM
[2]
  EC50: 0.19 µM

## CS(=O)(=O)c1ccc(Oc2cc(O[C@H]3CCC[C@H]3O)cc(C(=O)Nc3nccs3)c2)cc1 (racemic)
[3]
  logD: 3.4
[1]
  EC50: 0.12 µM
[2]
  EC50: 0.46 µM

## COCC(C)Oc1cc(Oc2ccc(S(C)(=O)=O)cc2)cc(C(=O)Nc2nccs2)c1 (racemic)
[3]
  logD: 4
[1]
  EC50: 0.07 µM
[2]
  EC50: 0.19 µM

## CC(CN)Oc1cc(Oc2ccc(S(C)(=O)=O)cc2)cc(C(=O)Nc2nccs2)c1 (racemic)
[3]
  logD: 1.1
[1]
  EC50: 0.21 µM
[2]
  EC50: 1.5 µM

## CC(CN(C)C)Oc1cc(Oc2ccc(S(C)(=O)=O)cc2)cc(C(=O)Nc2nccs2)c1 (racemic)
[1]
  EC50: 2.6 µM
[2]
  EC50: 12 µM

## COCC(COC)Oc1cc(Oc2ccc(S(C)(=O)=O)cc2)cc(C(=O)Nc2nccs2)c1
[3]
  logD: > 4
[1]
  EC50: 0.12 µM
[2]
  EC50: 0.61 µM

## C[C@@H](CO)Oc1cc(Oc2ccc(S(C)(=O)=O)cc2)cc(C(=O)Nc2nccs2)c1
[4]
  Tmax: 1.2 h
[5]
  Cmax: 0.8 µM
[6]
  AUC(0-inf): 2.4 µM·h
[7]
  Activity: Active
[8]
  Activity: Active
[9]
  Activity: Active
[10]
  clearance: 0.234 L/h/kg
[11]
  bioavailability: 33%
[12]
  Activity: Active
[13]
  Cmax: 3.4 µM
[14]
  Activity: Active
[15]
  AUC(0-inf): 10 µM·h
[16]
  bioavailability: 57%
[17]
  clearance: 0.276 L/h/kg
[18]
  AUC(0-inf): 4.6 µM·h
[19]
  half-life: 1.3 h
[20]
  Activity: Active
[21]
  Activity: Active
[22]
  Activity: Active
[23]
  half-life: 5.4 h
[24]
  Activity: Active
[25]
  Activity: Active
[26]
  Tmax: 0.3 h
[27]
  Vd: 1.56 L/kg
[28]
  Vd: 0.19 L/kg
[29]
  AUC(0-inf): 12 µM·h

## CC(CCO)Oc1cc(Oc2ccc(S(C)(=O)=O)cc2)cc(C(=O)Nc2nccs2)c1 (racemic)
[3]
  logD: 3.4
[1]
  EC50: 0.06 µM
[2]
  EC50: 0.15 µM

## Cc1csc(NC(=O)c2cc(Oc3ccc(S(C)(=O)=O)cc3)cc(OC(C)C)c2)n1
[7]
  Activity: inactive
[3]
  logD: > 5
[14]
  Activity: inactive
[30]
  solubility: < 0.1 µg/mL

## CS(=O)(=O)c1ccc(Oc2cc(O[C@H]3CCC[C@H]3O)cc(C(=O)Nc3nccs3)c2)cc1
[1]
  EC50: 0.11 µM
[2]
  EC50: 0.26 µM

## CS(=O)(=O)c1ccc(Oc2cc(O[C@@H]3CCOC3)cc(C(=O)Nc3nccs3)c2)cc1
[1]
  EC50: 0.3 µM
[2]
  EC50: 1.8 µM

## CS(=O)(=O)c1ccc(Oc2cc(OC3CCOCC3)cc(C(=O)Nc3nccs3)c2)cc1
[3]
  logD: 4.1
[1]
  EC50: 0.12 µM
[2]
  EC50: 0.46 µM
